Hits are enriched below; roughly 5.1% of the tested compounds scored in any of these assays.
Ecoli tolC = growth inhibitors of E. coli tolC mutant, primary screen, strain BW25113 ΔtolC::kan, 384-well; OD615; growth inhibition, % at 10 µM (by protocol); hit rate 2.2% among 65,000; AID 573, 2007;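 active = growth inhibition at or above a cutoff equal to the mean over every tested compound plus 3 SD, cut at about 60% in these data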;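 note: growth measured after 20 h incubation at 37 °C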
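Test system: E. coli BW25113 ΔtolC::kan bacteria | Medium: Kanamycin-containing LB broth (50 µg/mL) | Dosing: One dose of 10 µM final | Times: 20 h incubation with compound, 37 °C | Detection: Optical density read at 615 nm | Read-out basis: Percent growth inhibition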
M1 agonist = M1 muscarinic receptor agonists, primary screen, CHO-M1 cells, Fluo-4 calcium, agonist mode. hit rate 3% among 64,000. AID 626, 2007. B-score at 10 µM. Fluo-4 calcium fluorescence; hits give high values. Muscarinic acetylcholine receptor M1;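 active = fluorescence rise, raw or as B-score row- and column-corrected plate score, outside the 99.7% band of its plate's samples, either direction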
Ecoli WT expand = growth inhibitors of wild-type E. coli, primary screen, strain BW25113, expanded library, OD600; OD600 absorbance; growth inhibition, % at 100 µM; hit rate 0.15% among 98,000; AID 710, 2007;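 active = growth inhibition above about 50% at one test dose, limit read from the data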;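 note: growth measured after 20 h incubation at 37 °C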
M1 antag = antagonists of rat M1 muscarinic receptor. Muscarinic acetylcholine receptor M1 (Rattus norvegicus), P08482. CHO-M1 cells, Fluo-4 calcium, ACh EC80 antagonist mode; hits give low values. B-score at 10 µM. hit rate 3.4% among 64,000;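 active = calcium fluorescence response, raw or row-and-column corrected B-score, differing from the plate sample mean either way at a set confidence level, mostly lower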
Hsp90 block = tumor Hsp90 inhibitors, primary screen, cell lysate, fluorescence polarization, NCI-N417 lysate | Cy3B-geldanamycin FP displacement | inhibition, % at 30 µM | hit rate 0.35% among 64,000 | AID 429, 2006;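 active = inhibition above 50%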;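 note: 0% = tracer plus lysate wells and 100% = tracer alone without lysate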
BAP1 inh = inhibitors of BAP1 deubiquitinase, primary screen, biochemical, Ub-AMC fluorescence, kinetic; Ubiquitin carboxyl-terminal hydrolase BAP1 (Homo sapiens), Q92560; recombinant BAP1, Ub-AMC hydrolysis fluorescence kinetic; hits give low values; calls only at 20 µM; hit rate 0.48% among 72,000;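 active = activity remaining at or below 50% of control, provided the compound also passes the data quality filters; inactive = the rest, including low values that fail the filters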;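 note: 100% = DMSO wells rate and 0% = substrate alone blank rate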
Target sequence (Q92560 whole entry, looked up): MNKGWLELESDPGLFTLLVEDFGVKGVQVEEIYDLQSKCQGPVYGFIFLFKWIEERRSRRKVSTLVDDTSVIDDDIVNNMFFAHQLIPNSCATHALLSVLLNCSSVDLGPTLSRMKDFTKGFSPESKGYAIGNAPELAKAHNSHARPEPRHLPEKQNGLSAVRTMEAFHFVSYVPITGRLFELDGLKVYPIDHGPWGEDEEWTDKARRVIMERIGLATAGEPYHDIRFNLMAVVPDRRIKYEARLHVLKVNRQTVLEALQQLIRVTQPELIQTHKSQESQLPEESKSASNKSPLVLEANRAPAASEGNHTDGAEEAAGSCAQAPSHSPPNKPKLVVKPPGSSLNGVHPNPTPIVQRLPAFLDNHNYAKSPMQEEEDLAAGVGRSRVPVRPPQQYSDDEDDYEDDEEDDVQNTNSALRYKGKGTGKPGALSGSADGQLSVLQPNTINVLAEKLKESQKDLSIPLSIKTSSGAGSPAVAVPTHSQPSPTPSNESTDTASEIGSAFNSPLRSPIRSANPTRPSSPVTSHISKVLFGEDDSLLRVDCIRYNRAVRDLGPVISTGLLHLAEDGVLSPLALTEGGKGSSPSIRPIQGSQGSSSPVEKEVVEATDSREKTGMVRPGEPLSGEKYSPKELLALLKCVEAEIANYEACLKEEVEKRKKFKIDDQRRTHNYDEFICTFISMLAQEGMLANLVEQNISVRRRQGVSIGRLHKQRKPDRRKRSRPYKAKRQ
M1 agonist conf = rat M1 muscarinic receptor agonists, confirmation, CHO-M1 cells, Fluo-4 calcium, duplicate retest. AID 1488, 2009. hit rate 19% among 1,700. shares compounds with M1 agonist. fluorescence change (max-min) at 10 µM. Fluo-4 calcium fluorescence, agonist mode; actives lie on both sides;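 active = fluorescence change differs from the solvent-only DMSO control mean at a set confidence level in both duplicate runs; inconclusive = differs from solvent-only control mean in just one of two runs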;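 note: an EC20 dose of acetylcholine follows compound addition during the same imaging run; raw fluorescence intensity difference in instrument units with no normalization to controls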
M4 ag counter = agonist activity at rat M4 receptor, confirmation, counter-screen for M1 allosteric modulator project, cell-based, agonist mode; shares compounds with M1 agonist; CHO M4/Gqi5 cells, Fluo-4 calcium fluorescence; actives lie on both sides; fluorescence change (max-min) at 10 µM; hit rate 9% among 1,700; AID 1741, 2009;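 active = fluorescence change differing from the plate's solvent-only control wells at 99.7% confidence in both duplicates, whether higher or lower; inconclusive = differs from solvent controls in only one of two duplicates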
* marks the source's active call; other numbers are inactive results; i = inactive; ? = inconclusive; / = not tested or not shown.

SMILES	Ecoli tolC	M1 agonist	Ecoli WT expand	M1 antag	Hsp90 block	BAP1 inh	M1 agonist conf	M4 ag counter
CCOC(=O)C1CCN(c2nc3ccccc3nc2C(C#N)C(=O)OCCOC)CC1 (stereo not given)	4	6.2*	2	-0.027	0	i	0	-9.6
COc1ccc(NC(=O)c2ccc(S(=O)(=O)N3CCc4ccccc43)cc2)c2ccccc12	/	/	/	/	/	i	/	/
O=c1cc[nH]cc1[N+](=O)[O-]	/	/	/	/	/	i	/	/
CC(C)(C)c1cc(Cl)c(O)c(N=Cc2cccc([N+](=O)[O-])c2O)c1	/	/	/	/	/	i	/	/
COc1ccc(NC(=O)N(CCCN(C)C)Cc2cc3cc(OC)ccc3[nH]c2=O)cc1	-7	-0.21	/	0.81	-3	i	/	/
COc1ccc(Oc2nc(C)cc(C)c2C#N)cc1	3	-0.52	10	-0.046	-6	i	/	/
Cc1cc(Cl)ccc1OCC(=O)OC(C)C(=O)N(C)C (stereo not given)	2	0.22	-8	0.87	-3	i	/	/
Cn1c(Cn2nnc3ccccc32)nnc1SCC(N)=O	-16	0.15	2	0.37	-3	i	/	/
CCCCNC(=O)C(C#N)c1nc2ccccc2nc1N1CCCC1 (stereo not given)	-12	54*	-1	-1.8	-3	i	856*	750*
Cc1ccc(NC(=O)c2cc3ccc(O)cc3oc2=N)cc1	/	/	/	/	/	i	/	/
COc1ccc2cc(C(c3nnnn3Cc3ccc(F)cc3)N3CCCCCC3)c(=O)[nH]c2c1 (stereo not given)	8	-1.1	0	0.16	-5	i	/	/
Cc1cc2ccccc2n1CCNC(=O)c1ccc(S(=O)(=O)N2CCOCC2)cc1	-7	8.9*	-7	0.18	1	i	-18	-26
CCCCOCCCNC(=O)c1cccs1	-9	-0.76	12	-0.84	-2	i	/	/
CC1=C(C(=O)NCCN2CCN(C)CC2)C2(CCC(C)CC2)OC1=O (stereo not given)	-2	-0.016	5	-0.28	0	i	/	/
COc1ccc(C2=CC(c3ccc(C)cc3)n3nnnc3N2)cc1 (stereo not given)	1	9.6*	-7	-0.42	-1	i	3.3	-32
CCN(CC)c1ccc2cc(C(=O)Nc3ccccn3)c(=O)oc2c1	8	353*	-9	-4.6*	8	i	964*	1294*
O=C(OCC(=O)N1CCN(C(=O)c2ccco2)CC1)c1ccccc1OCc1ccc(Cl)cc1	22	4.5*	-16	0.083	1	i	-18	?
NC(=O)c1ccsc1NC(=O)c1ccc(S(=O)(=O)N2CCCCC2)cc1	32	3.1*	-8	-0.54	-2	i	?	-33
COC(=O)c1cc(=O)n(Cc2ccco2)c(=Nc2ccc(F)c(Cl)c2)s1	41	7.1*	-14	-0.66	-2	i	-15	-39
N#Cc1c(-c2cccs2)cc(-c2cccnc2)nc1N	5	2.8*	-8	0.69	-2	/	?	-49
Cc1sc2ncnc(N3CCN(c4ncccn4)CC3)c2c1C	30	2*	12	-0.18	-6	i	-13	-45
CCOC(=O)c1c(NC(=O)CC23CC4CC(CC(Br)(C4)C2)C3)sc2c1CCCC2	/	/	/	/	/	i	/	/
Cc1ccc2[nH]c3c(NCc4ccco4)ncnc3c2c1	40	8.5*	30	-1.5	-10	/	13	-38
Cc1ccc(CNC(=O)c2cc3c(=O)n4ccccc4nc3n(CC3CCCO3)c2=N)cc1 (stereo not given)	9	5.2*	2	-0.21	-6	/	22	-15
O=c1cc(CSc2nnc(-c3cccs3)n2Cc2ccccc2)nc2sc3ccccc3n12	45	4.2*	-1	-0.36	-6	/	4.4	-14
SMILES	Ecoli tolC	M1 agonist	Ecoli WT expand	M1 antag	Hsp90 block	BAP1 inh	M1 agonist conf	M4 ag counter
CCC(=O)Nc1cc(-c2nn(C)c(=O)c3ccccc23)ccc1N1CCOCC1	/	/	-4	/	/	/	/	/
CCN(CCCNC(=O)CN1C(=O)COc2ccccc21)c1ccccc1	12	0.79	-5	-0.26	/	/	/	/
Cc1ccc(S(=O)(=O)Nc2nc3ccccc3nc2N2CCN(c3ccccc3F)CC2)cc1	/	/	-20	/	/	/	/	/
C=CCn1c(=O)/c(=C/c2ccc(Cl)cc2)s/c1=C(/C#N)c1nnc2n1CCCCC2	13	4.3*	-7	-0.29	-3	i	?	?
CN1CCC(NC(=O)c2cccs2)CC1	-6	6.6*	2	-0.054	2	i	-17	?
O=c1c2c3c(sc2nc2n1CCCCC2)CCCC3	23	/	-9	/	2	i	/	/
COc1ccc(S(=O)(=O)N(C)CC(=O)N2CCOCC2)cc1	-10	0.35	-4	0.2	-1	i	/	/
COc1ccccc1NC(=O)C1=C(C)Nc2nc(-c3cccs3)nn2C1c1cccc(O)c1 (stereo not given)	14	8.5*	2	-1.3	-3	i	?	?
Cc1nc(SCC(=O)NCc2ccco2)c2c(C)c(C)sc2n1	26	11*	-8	0.11	-11	i	-10	-43
CCOC(=O)C(CC)n1cnc2c(nnn2-c2ccc(OC)cc2)c1=O (stereo not given)	-6	-2.2	-8	0.019	-3	i	/	/
Cc1ccc(S(=O)(=O)N2CCC(C(=O)N[C@@H](Cc3ccccc3)C(=O)O)CC2)cc1	-5	1.6*	-2	0.27	3	i	-6.8	?
COc1ccc(CNC(=O)c2cc3c(C)nc4ccccc4c3o2)c(OC)c1	-1	4.9*	-21	-1.6	-4	i	1.1	-2.5
Clc1ccccc1-c1noc(C2CCC(c3ccccc3)CC2)n1 (stereo not given)	/	/	/	/	/	i	/	/
COc1ccc2cc(C(N)=O)c(=Nc3cccc(C(F)(F)F)c3)oc2c1	/	/	/	/	/	i	/	/
CC(CN1CCOCC1)OC(=O)c1ccc(Br)cc1 (stereo not given)	2	34*	20	-0.59	4	i	?	-35
COC(=O)COc1ccc2c(-c3ccc(OC)cc3)cc(=O)oc2c1	/	/	-12	/	/	/	/	/
